INS-1E ATP HTS = preserves ATP levels in cytokine-treated INS-1E cells | INS-1E cytokine-induced death, ATP luminescence, 48 h; normalised: neutral wells 0, positive control 100 | hit rate 0.1% among 20,000 | AID 488910 | protection from cytokine-induced ATP loss, % at 10 µM;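 active means mean replicate protection from cytokine-induced ATP loss at least 50% and at least 75% of replicates each reaching 50%; inconclusive means meets only one of the two criteria, mean or replicate share; inactive means fails both the mean and replicate share criteria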
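Assay system: INS-1E rat insulinoma cells. Amount: 8000 cells per well. Medium: phenol-red-free RPMI with 5% fetal bovine serum. Reagent: IL-1β, TNF-α and IFN-γ cytokine mix. Doses: one compound concentration, pin transfer. Schedule: 48 h co-treatment, 10 min post-lysis read. Detection: CellTiter-Glo luminescence measuring cellular ATP.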
T cruzi intra = intracellular Trypanosoma cruzi inhibition. activity score (inhibition), % at 5.01 µM. AID 651903. hit rate 4.9% among 22,000. intracellular Trypanosoma cruzi in host cells, plate reader; in the data active means activity score above about 55%; inconclusive means no clear call, values can overlap the other calls;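 further: parasites and compound incubated about four days before reading; 0% = median of neutral control wells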
A1 apoptosis 2 = compounds inhibiting A1, read as caspase activation | MEF A1-2A-BIM cells, caspase-Glo luminescence, 3 h; percent of clofoctol response, DMSO zero | caspase activation, % (no concentration beside the values) | 24,000 tested, under 10 active | AID 2465; in the data active means caspase activation above about 5.9%; inconclusive means no clear call, values can overlap the other calls; inactive means below about 2.2%
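Test system – A1-2A-BIM-expressing MEF cells · Input – 2500 cells/well · Medium – RPMI-1640 growth medium with 10% FBS · Compound dosing – 50 nL pinned compound · Timing – 3 h compound exposure at 37 °C · Technique – Caspase-Glo luminescence (DEVD substrate) · Evaluation – Caspase-3/7 activity from luminescence increase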
The depositor's hits bear a star; ? = inconclusive; . = no result given. This excerpt belongs to a sample that is enriched for hits.

SMILES | INS-1E ATP HTS | T cruzi intra | A1 apoptosis 2
COc1ccc(CN(C)C[C@H]2Oc3ccc(NC(=O)Nc4c(C)noc4C)cc3C(=O)N([C@@H](C)CO)C[C@@H]2C)cc1 | . | 7 | .
CNC[C@@H]1Oc2c(NC(=O)c3cnccn3)cccc2C(=O)N([C@@H](C)CO)C[C@@H]1C | 4 | -20 | -1
Cc1cc(C(=O)Nc2cccc3c2O[C@@H](CN(C)C(=O)Nc2ccc4c(c2)OCO4)[C@H](C)CN([C@H](C)CO)C3=O)n(C)n1 | 8 | -19 | 0
C[C@@H]1CN([C@@H](C)CO)C(=O)c2cccc(NC(=O)CCCCCC(=O)Nc3ccccc3N)c2O[C@H]1CN(C)C(=O)Nc1ccc(C(F)(F)F)cc1 | 20 | -25 | 1
COc1ccc(S(=O)(=O)N(C)C[C@@H]2Oc3c(NC(=O)Nc4ccc(C(F)(F)F)cc4)cccc3C(=O)N([C@H](C)CO)C[C@@H]2C)cc1 | -101 | 74* | .
O=C(NO)c1cccc(C(=O)N/N=C/c2ccc(O)c(O)c2O)c1 | 8 | 61* | -1
COc1ccc(S(=O)(=O)N(C)C[C@@H]2Oc3c(NC(=O)Nc4cccc5ccccc45)cccc3C(=O)N([C@@H](C)CO)C[C@H]2C)cc1 | 81* | 9 | 1
COc1ccc(CN(C)C[C@H]2Oc3ccc(NC(=O)Nc4ccc(C(F)(F)F)cc4)cc3CC(=O)N([C@H](C)CO)C[C@H]2C)cc1 | -14 | 74* | 1
C[C@@H]1CN([C@@H](C)CO)C(=O)Cc2cc(NC(=O)Cc3cn(C)c4ccccc34)ccc2O[C@@H]1CN(C)Cc1ccccc1 | -16 | 21 | -1
Cc1noc(C)c1S(=O)(=O)Nc1ccc2c(c1)CC(=O)N([C@@H](C)CO)C[C@@H](C)[C@H](CN(C)Cc1ccccc1)O2 | . | . | -1
C[C@@H]1CCCCO[C@@H](CN(C)C(=O)NC2CCCCC2)[C@@H](C)CN([C@@H](C)CO)C(=O)c2cc(NS(=O)(=O)c3ccc(Cl)cc3)ccc2O1 | . | . | 1
COc1ccc(S(=O)(=O)Nc2ccc3c(c2)C(=O)N([C@@H](C)CO)C[C@H](C)[C@@H](CN(C)Cc2ccc(Cl)c(Cl)c2)OCCCC[C@@H](C)O3)cc1 | . | . | 0
C[C@H]1CN([C@@H](C)CO)C(=O)c2cccc(NC(=O)c3ccncc3)c2O[C@H]1CN(C)Cc1ccc2c(c1)OCO2 | 1 | 62* | -1
C[C@H](CO)N1C[C@H](C)[C@H](CN(C)S(=O)(=O)c2cccs2)Oc2ncc(-c3cc4ccccc4o3)cc2C1=O | . | 67* | 0
CC(C)NC(=O)Nc1cccc2c1O[C@@H](CN(C)C(=O)Nc1ccc(C(F)(F)F)cc1)[C@@H](C)CN([C@@H](C)CO)C2=O | -7 | 9 | .
C[C@H]1CN([C@@H](C)CO)C(=O)c2cccc(NC(=O)c3ccncc3)c2O[C@@H]1CN(C)Cc1ccc(Cl)c(Cl)c1 | -10 | 77* | -2
Cc1noc(C)c1S(=O)(=O)Nc1ccc2c(c1)C(=O)N([C@H](C)CO)C[C@H](C)[C@H](CN(C)Cc1ccc3c(c1)OCO3)O2 | -11 | 58* | .
C[C@@H]1CCCCO[C@H](CN(C)Cc2ccc(Cl)c(Cl)c2)[C@H](C)CN([C@@H](C)CO)C(=O)c2cc(NC(=O)Nc3ccc(C(F)(F)F)cc3)ccc2O1 | . | . | -1
COc1ccc(CN(C)C[C@H]2Oc3ccc(NS(=O)(=O)c4ccc(OC)cc4)cc3CC(=O)N([C@H](C)CO)C[C@@H]2C)cc1 | . | . | -1
COC(=O)CCCCCCC(=O)N/N=C/c1cc(Br)ccc1OC | -3 | 30 | 1
Cc1ccc(S(=O)(=O)Nc2ccc3c(c2)C(=O)N([C@@H](C)CO)C[C@H](C)[C@@H](CN(C)Cc2ccc(Cl)c(Cl)c2)O3)cc1 | 0 | 32 | .
C[C@@H]1CN([C@H](C)CO)C(=O)c2cccc(NC(=O)c3cnccn3)c2O[C@H]1CN(C)Cc1ccc(C(=O)Nc2ccccc2N)cc1 | -12 | 54 | .
C[C@H](CO)N1C[C@H](C)[C@H](CN(C)Cc2ccc(C(F)(F)F)cc2)OCCCC[C@H](C)Oc2ccc(NC(=O)Nc3ccc4c(c3)OCO4)cc2C1=O | . | . | 0
C[C@@H]1CCCCO[C@H](CN(C)Cc2ccc(Cl)c(Cl)c2)[C@@H](C)CN([C@H](C)CO)C(=O)c2cc(NS(=O)(=O)c3ccc(F)cc3)ccc2O1 | -29 | 65* | .
C[C@@H]1CCCCO[C@@H](CN(C)Cc2ccc(Cl)c(Cl)c2)[C@H](C)CN([C@H](C)CO)C(=O)c2cc(NC(=O)Nc3ccc4c(c3)OCO4)ccc2O1 | . | . | 2
C[C@@H]1CN([C@H](C)CO)C(=O)Cc2cc(NC(=O)c3ccncc3)ccc2O[C@@H]1CN(C)C(=O)Nc1ccc2c(c1)OCO2 | -1 | -11 | .
